Experiment: Toxicity liver stage against HepG2, at 10uM
Type: cell-based
Design: test concentration 10 uM, cell line HepG2-A16-CD81EGFP
Details: human, HepG2-A16-CD81EGFP cells; read-out: INHIBITION
Summary of the method: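 Uninfected HepG2-A16-CD81EGFP cells, 3 × 10^3 per well, 1536-well, plated on prespotted compound at 10 μM final, parasite-free screening media added to match infected plates; puromycin 10 μM positive, DMSO 0.5% negative; run in parallel with 48 h PbLuc assay at 37 °C, 5% CO2; viability by CellTiter-Glo luminescence, normalized to controls.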

COCCCNC(=O)NCc1cccn1Cc1ccccc1C
cytotoxicity at 10 µM: 2.88%

COc1ccc(NC(=O)CCNc2ncccn2)cn1
cytotoxicity at 10 µM: -48.4%

Cc1cc(NCc2ccco2)nc2[nH]nc(N)c12
cytotoxicity at 10 µM: -43.6%

Cc1nn(-c2ncccn2)c2c1C(c1cnn(C)c1)SCC(=O)N2 (stereo not given)
cytotoxicity at 10 µM: -45%

O=C(NC1CCCc2c1[nH]c1ccc(F)cc21)c1n[nH]c2c1CCC2 (stereo not given)
cytotoxicity at 10 µM: 51.7%

CN(C)C(=O)c1cnn2c1OCCC2
cytotoxicity at 10 µM: -6.59%

Cc1cnc2n(c1=O)CC(C(=O)Nc1ccon1)CS2 (stereo not given)
cytotoxicity at 10 µM: 0.595%

CS(=O)(=O)N1C[C@H](C(=O)Nc2cnccn2)C[C@H]2OCC[C@H]21
cytotoxicity at 10 µM: 10.7%

CN1C(=O)CC[C@@H]2[C@H]1CCN2S(=O)(=O)Cc1ccccc1
cytotoxicity at 10 µM: -5.73%

CCn1nnc(NCc2cc(Br)cc(Br)c2OC)n1
cytotoxicity at 10 µM: 13.3%

COc1ccc(C(=O)Nc2c(C(=O)N(C)C)nn(C)c2C)cc1
cytotoxicity at 10 µM: 6.03%

Cc1cc2nc(O)c(O)nc2cc1S(=O)(=O)NC1CC1
cytotoxicity at 10 µM: 9.43%

Cc1nc(O)cc([C@@H]2CN(C(=O)C3CC3)C[C@H]2c2ccccc2F)n1
cytotoxicity at 10 µM: 4.95%

Cc1cccc(C2(O)CCN(Cc3ccccc3N3CCCC3)CC2)c1
cytotoxicity at 10 µM: 10.6%

Cc1cc(-c2cnc(NC3CCCCC3)nc2-c2ccco2)on1
cytotoxicity at 10 µM: -16.4%

CC(=O)Nc1nc(C2CCN(C(=O)c3cccnc3)CC2)cs1
cytotoxicity at 10 µM: -2.47%

Cc1cc(C)cc(-c2ccc(CC3(C(=O)O)CCOCC3)cc2)c1
cytotoxicity at 10 µM: 4.81%

CC(C)C(CNC(=O)CCn1cncn1)N1CCc2ccccc2C1 (stereo not given)
cytotoxicity at 10 µM: -162%

CC(=O)N1CC(C)CN(C(=O)c2cnccn2)c2ccccc21 (stereo not given)
cytotoxicity at 10 µM: 3.82%

N#Cc1cccc(NC(=O)N[C@H](CO)Cc2ccc(O)cc2)c1
cytotoxicity at 10 µM: 0.597%

COc1cc(Cl)ccc1CNC(=O)N(C)C(C)CS(C)(=O)=O (stereo not given)
cytotoxicity at 10 µM: -50.1%

CCOc1ccc(Br)cc1S(=O)(=O)N(CC)Cc1ccc(N(C)C)cc1
cytotoxicity at 10 µM: 14.1%

CNC(=O)c1sccc1S(=O)(=O)Nc1ccc(C)cc1
cytotoxicity at 10 µM: 11.4%

CCC(=O)Nc1ncn(Cc2cccnc2)n1
cytotoxicity at 10 µM: -11.3%

CN(Cc1cccc(C(N)=O)c1)c1ncc(C#N)cc1Cl
cytotoxicity at 10 µM: 8.36%

C[C@H]1CN(C(=O)c2cccc(F)c2Cl)CCN1S(C)(=O)=O
cytotoxicity at 10 µM: -13.5%

CC(C)C1CN(C(=O)c2ccccc2)CCS1 (stereo not given)
cytotoxicity at 10 µM: 1.62%

CN(C)C(=O)Cc1nc(CN2CCCC2Cn2cncn2)cs1 (stereo not given)
cytotoxicity at 10 µM: 8.58%

CCC(CNC1CCN(C(C)=O)CC1)Oc1cccc(C)c1 (stereo not given)
cytotoxicity at 10 µM: 6.42%

CC(NCc1cnc(C2CCC2)s1)c1ccc(-n2cncn2)cc1 (stereo not given)
cytotoxicity at 10 µM: 1.44%

CC(=O)NCCCNCc1c(C)nn(CC(C)C)c1N(C)C
cytotoxicity at 10 µM: 6.47%

CCOCCN1CCCC1CS(N)(=O)=O (stereo not given)
cytotoxicity at 10 µM: 14.3%

CC(O)(CNC(=O)c1cccnc1-n1cccn1)c1ccsc1 (stereo not given)
cytotoxicity at 10 µM: 2.38%

O=C(CCN1CCc2[nH]nc(C(F)(F)F)c2C1)Nc1ccccc1
cytotoxicity at 10 µM: -1.2%

CC(C)(C)c1ncc(CNc2ccccc2Cn2cncn2)s1
cytotoxicity at 10 µM: 48.7%

CC1(C)CN(Cc2csc(CS(C)(=O)=O)n2)Cc2ccccc21
cytotoxicity at 10 µM: 6.38%

COCCN1CC[C@]2(CN(C(=O)c3ccc[nH]3)C[C@H]2C)C1=O
cytotoxicity at 10 µM: 2.53%

O=C(NCCN1CCCC1)c1cc2c(s1)CCN2c1ncccn1
cytotoxicity at 10 µM: -108%

Cc1csc(NC(=O)[C@@H]2C[C@H]3[C@H](CCN3S(C)(=O)=O)O2)n1
cytotoxicity at 10 µM: 1.64%

CN(C)C(=O)[C@H]1CCS(=O)(=O)[C@@H]2CN(c3ncccn3)C[C@H]12
cytotoxicity at 10 µM: -103%

CN(C)CC(=O)N1CCC2(CC1)COCCN(Cc1ccncc1)C2
cytotoxicity at 10 µM: -80.8%

CCc1ccccc1OC1CN(C(=O)c2ccnc(OC)c2)C1
cytotoxicity at 10 µM: 32.8%

Cc1n[nH]c(C)c1Sc1ccccc1NC(=O)N1CCN(C)CC1
cytotoxicity at 10 µM: -12.9%

CC(C)(C)c1cn(C2CCN(C(=O)c3cnccn3)CC2)nn1
cytotoxicity at 10 µM: 14%

N[C@H]1CN(C(=O)c2ccc(Cl)cc2O)C[C@@H]1C1CC1
cytotoxicity at 10 µM: -44.7%

Cn1ncc2c1NC(=O)CC2c1cc2c(cc1Cl)OCO2 (stereo not given)
cytotoxicity at 10 µM: 55.6%

COc1nc2c(cc1C(=O)N1CC[C@H](CO)[C@@H](O)C1)CCC2
cytotoxicity at 10 µM: -42.4%

CCOC(=O)CC(C)Nc1nc(C2CCCC2)nc2c1cnn2C (stereo not given)
cytotoxicity at 10 µM: -43.1%

Cc1cnc(NCc2cnn(C)c2)nc1-c1cnn(C)c1
cytotoxicity at 10 µM: 52.1%

CCc1ccc(CN(Cc2ccco2)C(C)C(C)C)nc1 (stereo not given)
cytotoxicity at 10 µM: -13.5%

Cc1nc(CC2CCN(Cc3ccc(CCC(C)(C)O)cc3)CC2)no1
cytotoxicity at 10 µM: -0.94%

N#Cc1cnc(N2Cc3cnn(Cc4ccc(F)cc4)c3C2)nc1N
cytotoxicity at 10 µM: 4.84%

O=C1N(CCO)CCCC12CCN(Cc1nnc(C3CC3)o1)C2 (stereo not given)
cytotoxicity at 10 µM: 5.27%

Cc1nc(CCNC(=O)CC2CCN(C(C)C)CC2)sc1Cl
cytotoxicity at 10 µM: -194%

CCc1nnc(CNC2CCN(c3ncnc4c(C)csc34)CC2)s1
cytotoxicity at 10 µM: 10.5%

CCc1ncc2c(n1)CN(C(=O)c1c(C)[nH]c3c1C(=O)CCC3)C2
cytotoxicity at 10 µM: -45.8%

Cc1nc(-n2cnnc2)ccc1-c1cccc2c1CCNC2
cytotoxicity at 10 µM: 12.2%

OC1(CN2CCCC2)CCCN(Cc2cnc(-c3ccco3)nc2)C1 (stereo not given)
cytotoxicity at 10 µM: -6.84%

NCC1CCN(c2cnn(CCCn3cccn3)c(=O)c2)CC1
cytotoxicity at 10 µM: -52.8%

CC(C)c1cc(N2CCC(NS(C)(=O)=O)CC2)n2nccc2n1
cytotoxicity at 10 µM: 0.324%

Cc1nn2c(N3CCC(C(N)=O)CC3)cc(-c3ccccc3)nc2c1C
cytotoxicity at 10 µM: -2.83%

CC(=O)Nc1ncc(S(=O)(=O)N2CCC(C)CC2)s1
cytotoxicity at 10 µM: 14.8%

COc1ccccc1OCCCN(C)c1cc(C)nc(N)n1
cytotoxicity at 10 µM: 1.39%

CCCC(C)CN1CCC(n2cc(C3CCCC3)nn2)CC1 (stereo not given)
cytotoxicity at 10 µM: 14.2%

CSCc1ccc(C(=O)NCCCNc2ccc(C(F)(F)F)cn2)cc1
cytotoxicity at 10 µM: 3.84%

CC(C)CCc1nc(CNCC2CCCN2c2cccnn2)cs1 (stereo not given)
cytotoxicity at 10 µM: -10.7%

COc1ccc(OCC(=O)NS(=O)(=O)c2ccc(Br)s2)cc1
cytotoxicity at 10 µM: -0.383%

Cc1cccc(-n2ncc(C(=O)N3CCn4c(C)nnc4C3)c2C)c1
cytotoxicity at 10 µM: 2.14%

Cc1cc(S(=O)(=O)N2CCc3ccc(F)cc32)cc(C(=O)O)c1C
cytotoxicity at 10 µM: 3.2%

CCn1cnnc1CNC(=O)N1CCC(C(=O)NC)CC1
cytotoxicity at 10 µM: 2.65%

O[C@@]1(c2ccccn2)CC[C@H]2CN(Cc3cccc(Cl)c3Cl)C[C@H]21
cytotoxicity at 10 µM: 0.256%

O=C(NCCc1cccs1)[C@]12COC[C@H]1CN(C1CCOCC1)C2
cytotoxicity at 10 µM: -116%

O=C(NC1CC1)N1CCc2ccc(=O)n(CCN3CCCC3)c2CC1
cytotoxicity at 10 µM: -0.603%

Cc1nnc(N2CC[C@H]3C[C@@H](C(=O)NC4CCCC4)O[C@H]3C2)s1
cytotoxicity at 10 µM: 6.69%

Cn1cc(CN2CC[C@@H]3[C@@H]2CCN3Cc2ccc3c(c2)OCO3)cn1
cytotoxicity at 10 µM: -3.63%

O=C(NC1CC(F)(F)C1)[C@]12COC[C@H]1CN(Cc1ccccc1)C2
cytotoxicity at 10 µM: -108%

Cc1ccc(CN2CC[C@H]3OCC[C@@H](C(=O)N4CCCCO4)[C@@H]3C2)o1
cytotoxicity at 10 µM: 3.54%

O=C(CC1CCCC1)N1C[C@@H]2CCN(c3cccnc3)C[C@@H]2C1
cytotoxicity at 10 µM: 4.24%

O=C(Nc1cccnc1)C1Cc2nc(-c3ccsc3)sc2N1CC1CC1 (stereo not given)
cytotoxicity at 10 µM: 14.5%

COc1cccc(-c2cccc(CN3C[C@H]4CC[C@@H](C3)N(C)C4=O)c2)c1
cytotoxicity at 10 µM: 6.98%
